Usually IC50 stands for the concentration at which inhibition is half-maximal. A high value points to lower potency.

These results are taken from ChEMBL document CHEMBL2424525, “Synthesis of 3'-azido-2',3'-dideoxy-5-fluorouridine phosphoramidates and evaluation of their anticancer activity” (Eur J Med Chem, 2013).

Holding throughout (format): functional, cell-based
For test [1], the system named is HeLa. In words: Cytotoxicity against human HeLa cells after 72 hrs by SRB assay. The essentials: (§1)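 SRB assay. HeLa and KB cells were grown in RPMI 1640 and MCF-7 cells in DMEM. Cells were fixed with 50% trichloroacetic acid for 1 h at 4 °C, then washed with distilled water. Unbound dye was removed with 1% acetic acid and plates were air dried overnight. OD read at 490 nm. Survival was taken as % absorbance of untreated control. Cytarabine served as internal standard. Three independent experiments.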
(In general: The SRB assay estimates cell density from bound dye.)

Test [2] deals with MCF7. The test can be described thus: Cytotoxicity against human MCF7 cells after 72 hrs by SRB assay. The following applies: MCF7, 72 h. The essentials:
as §1

Test [3] deals with KB. The test can be described thus: Cytotoxicity against human KB cells after 72 hrs by SRB assay. An outline of the steps:
as §1

Turning to `O=c1[nH]cc(F)c(=O)[nH]1` [FLUOROURACIL], the IC50 in test [1] came out at 6.23 µM; in test [2] it was 6.53 µM; in test [3], 4.84 µM.
As to `O=c1[nH]c(=O)n([C@H]2C[C@H](O)[C@@H](CO)O2)cc1F` [FLOXURIDINE], the results for the half-inhibitory concentration (IC50) in test [1], in test [2] and in test [3] were 6.5 µM, 12.2 µM and 8.69 µM, respectively.
In the case of `CCNP(=O)(OC[C@H]1O[C@@H](n2cc(F)c(=O)[nH]c2=O)C[C@@H]1N=[N+]=[N-])Oc1ccc(Cl)cc1` (stereo not given in full), the 50% inhibitory concentration (IC50) in test [1] turned out to be 1.64 µM; in test [2] it was 1.88 µM; in test [3], 1.64 µM.
On to `CCCNP(=O)(OC[C@H]1O[C@@H](n2cc(F)c(=O)[nH]c2=O)C[C@@H]1N=[N+]=[N-])Oc1ccc(Cl)cc1` (stereo not given in full), for which the half-inhibitory concentration (IC50) turned out to be 25.9 µM in test [1], 27.2 µM in test [2] and 26.9 µM in test [3].
The matching figures for `CCCCNP(=O)(OC[C@H]1O[C@@H](n2cc(F)c(=O)[nH]c2=O)C[C@@H]1N=[N+]=[N-])Oc1ccc(Cl)cc1` (stereo not given in full): 32.9 µM, 41.8 µM and 38.7 µM.
The matching figures for `COC(=O)[C@H](C)NP(=O)(OC[C@H]1O[C@@H](n2cc(F)c(=O)[nH]c2=O)C[C@@H]1N=[N+]=[N-])Oc1ccc(Cl)cc1` (stereo not given in full): 38.4 µM, 38.4 µM and over 100 µM.
The matching figures for `C=CCNP(=O)(OC[C@H]1O[C@@H](n2cc(F)c(=O)[nH]c2=O)C[C@@H]1N=[N+]=[N-])Oc1ccc(Cl)cc1` (stereo not given in full): 9.98 µM, 10.4 µM and 8.59 µM.
`[N-]=[N+]=N[C@H]1C[C@H](n2cc(F)c(=O)[nH]c2=O)O[C@@H]1COP(=O)(NCC(F)(F)F)Oc1ccc(Cl)cc1` (stereo not given in full): the half-maximal inhibitory concentration (IC50) in test [1] is 43.9 µM; in test [2] it was 23.9 µM; in test [3], 40.5 µM.
The matching figures for `[N-]=[N+]=NCCCNP(=O)(OC[C@H]1O[C@@H](n2cc(F)c(=O)[nH]c2=O)C[C@@H]1N=[N+]=[N-])Oc1ccc(Cl)cc1` (stereo not given in full): 96.2 µM, 33.1 µM and 99.3 µM.
The matching figures for `[N-]=[N+]=NCCCCNP(=O)(OC[C@H]1O[C@@H](n2cc(F)c(=O)[nH]c2=O)C[C@@H]1N=[N+]=[N-])Oc1ccc(Cl)cc1` (stereo not given in full): 35.5 µM, 22.4 µM and 46.6 µM.
The matching figures for `CNP(=O)(OC[C@H]1O[C@@H](n2cc(F)c(=O)[nH]c2=O)C[C@@H]1N=[N+]=[N-])Oc1ccc(Cl)cc1` (stereo not given in full): 8.43 µM, 4.42 µM and 8.64 µM.
As for `Nc1ccn([C@@H]2O[C@H](CO)[C@@H](O)[C@@H]2O)c(=O)n1` [CYTARABINE], inhibition in test [1] was half-maximal at 3.54 µM (IC50). This lies in the single-digit micromolar range.
`[N-]=[N+]=N[C@H]1C[C@H](n2cc(F)c(=O)[nH]c2=O)O[C@@H]1CO`: the IC50 in test [1] was determined as 11.1 µM; in test [2] it was 10.3 µM; in test [3], 8.11 µM.
The matching figures for `C#CCNP(=O)(OC[C@H]1O[C@@H](n2cc(F)c(=O)[nH]c2=O)C[C@@H]1N=[N+]=[N-])Oc1ccc(Cl)cc1` (stereo not given in full): 4.21 µM, 5.41 µM and 3.81 µM.
